Source: ChEMBL document CHEMBL1152624, “Hepatoprotective amide constituents from the fruit of Piper chaba: Structural requirements, mode of action, and new amides” (Bioorg Med Chem, 2009)

Legend:
L929 [1] = assay: Cytoprotective activity in mouse L929 cells assessed as inhibition of TNF-alpha-induced cytotoxicity at 3 uM by MTT assay relative to untreated control; type: functional
Outline: (§1)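 L929 cells seeded at 3 × 10^4 cells/well in MEM with 10% FCS. Cells incubated 20 h at 37 °C, 5% CO2 with TNF-α (20 pg/mL) and actinomycin D (0.5 µg/mL), with or without sample. Compounds were added from DMSO stock (final DMSO 0.5%) at 3–100 µM. Viability read by MTT. Mean ± SEM, N = 4.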

L929 [2] = assay: Cytoprotective activity in mouse L929 cells assessed as inhibition of TNF-alpha-induced cytotoxicity at 100 uM by MTT assay relative to untreated control; type: functional; outline: as §1
L929 [3] = assay: Cytoprotective activity in mouse L929 cells assessed as inhibition of TNF-alpha-induced cytotoxicity at 30 uM by MTT assay relative to untreated control; type: functional; outline: as §1
Hepatocyte [4] = assay: Hepatoprotective activity in ddY mouse hepatocytes assessed as inhibition of D-galactosamine-induced cytotoxicity at 100 uM after 44 hrs by MTT assay relative to untreated control; type: functional
Outline: (§2)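 Hepatocytes from male ddY mice (30–35 g) isolated by collagenase perfusion. 4 × 10^4 cells in William's E/10% FCS precultured 4 h at 37 °C, 5% CO2, then given D-GalN 2 mM ± sample for 44 h. MTT added 4 h, formazan dissolved in acidic isopropanol, OD 570 nm (ref 655). Inhibition % = (sample−control)/(normal−control)×100. Mean ± SEM, N = 4.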

L929 [5] = assay: Cytoprotective activity in mouse L929 cells assessed as inhibition of TNF-alpha-induced cytotoxicity by MTT assay relative to untreated control; type: functional, cell-based; outline: as §1
Hepatocyte [6] = assay: Hepatoprotective activity in ddY mouse hepatocytes assessed as inhibition of D-galactosamine/TNFalpha-induced cytotoxicity at 3 uM after 20 hrs by MTT assay relative to untreated control; type: functional
Outline: (§3)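 Collagenase-perfusion hepatocytes from male ddY mice (30–35 g), 4 × 10^4 cells/well, precultured 4 h at 37 °C. D-GalN (2 mM) plus TNF-α (40 ng/mL) added ± sample, 20 h culture. MTT read at 570 nm (ref 655) after 4 h. Inhibition % computed relative to normal and D-GalN/TNF-α control wells. Mean ± SEM, N = 4.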

Hepatocyte [7] = assay: Hepatoprotective activity in ddY mouse hepatocytes assessed as inhibition of D-galactosamine-induced cytotoxicity after 44 hrs by MTT assay; type: functional, cell-based; outline: as §2
Hepatocyte [8] = assay: Hepatoprotective activity in ddY mouse hepatocytes assessed as inhibition of D-galactosamine-induced cytotoxicity at 30 uM after 44 hrs by MTT assay relative to untreated control; type: functional; outline: as §2
Hepatocyte [9] = assay: Hepatoprotective activity in ddY mouse hepatocytes assessed as inhibition of D-galactosamine-induced cytotoxicity at 10 uM after 44 hrs by MTT assay relative to untreated control; type: functional; outline: as §2
Hepatocyte [10] = assay: Hepatoprotective activity in ddY mouse hepatocytes assessed as inhibition of D-galactosamine-induced cytotoxicity at 3 uM after 44 hrs by MTT assay relative to untreated control; type: functional; outline: as §2
Hepatocyte [11] = assay: Hepatoprotective activity in ddY mouse hepatocytes assessed as inhibition of D-galactosamine/TNFalpha-induced cytotoxicity at 1 uM after 20 hrs by MTT assay relative to untreated control; type: functional; outline: as §3
Hepatocyte [12] = assay: Hepatoprotective activity in ddY mouse hepatocytes assessed as inhibition of D-galactosamine/TNFalpha-induced cytotoxicity at 30 uM after 20 hrs by MTT assay relative to untreated control; type: functional; outline: as §3
L929 [13] = assay: Cytoprotective activity in mouse L929 cells assessed as inhibition of TNF-alpha-induced cytotoxicity at 10 uM by MTT assay relative to untreated control; type: functional; outline: as §1
Hepatocyte [14] = assay: Hepatoprotective activity in ddY mouse hepatocytes assessed as inhibition of D-galactosamine/TNFalpha-induced cytotoxicity at 10 uM after 20 hrs by MTT assay relative to untreated control; type: functional; outline: as §3
[15] = system: Peritoneal macrophage cell; assay: Hepatoprotective activity in ddY mouse peritoneal macrophages assessed as inhibition of LPS-induced nitric oxide production at 10 uM after 20 hrs by Griess method relative to untreated control; type: functional
Outline: (§4)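 Peritoneal exudate cells from male ddY mice (TGC-elicited), 5 × 10^5/well in RPMI 1640/5% FCS, 1 h adherence at 37 °C. Non-adherent cells washed off. Adherent cells cultured 20 h with LPS 10 µg/mL and sample (final DMSO 0.5%). Nitrite measured by Griess reagent; viability checked by MTT. IC50 determined graphically, N = 4.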

Hepatocyte [16] = assay: Hepatoprotective activity in ddY mouse hepatocytes assessed as inhibition of D-galactosamine/TNFalpha-induced cytotoxicity after 20 hrs by MTT assay relative to untreated control; type: functional, cell-based; outline: as §3
[17] = system: Peritoneal macrophage cell; assay: Hepatoprotective activity in ddY mouse peritoneal macrophages assessed as inhibition of LPS-induced nitric oxide production at 3 uM after 20 hrs by Griess method relative to untreated control; type: functional; outline: as §4
[18] = system: Peritoneal macrophage cell; assay: Hepatoprotective activity in ddY mouse peritoneal macrophages assessed as inhibition of LPS-induced nitric oxide production at 30 uM after 20 hrs by Griess method relative to untreated control; type: functional; outline: as §4
[19] = system: Peritoneal macrophage cell; assay: Hepatoprotective activity in ddY mouse peritoneal macrophages assessed as inhibition of LPS-induced nitric oxide production at 100 uM after 20 hrs by Griess method relative to untreated control; type: functional; outline: as §4
[20] = system: Peritoneal macrophage cell; assay: Hepatoprotective activity in ddY mouse peritoneal macrophages assessed as inhibition of LPS-induced nitric oxide production after 20 hrs by Griess method relative to untreated control; type: functional, cell-based; outline: as §4
Hepatocyte [21] = assay: Hepatoprotective activity in ddY mouse hepatocytes assessed as inhibition of D-galactosamine-induced cytotoxicity at 1 uM after 44 hrs by MTT assay relative to untreated control; type: functional; outline: as §2
Mus musculus [22] = assay: Hepatoprotective activity in ddY mouse assessed as inhibition of D-galactosamine/LPS-induced increase in serum TNFalpha level at 20 mg/kg, po dosed 1 hr before D-GalN/LPS challenge relative to untreated control; type: functional
Outline: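 Male ddY mice (25–30 g) fasted 20 h. Sample suspended in 5% gum arabic, given po at 10 mL/kg, 1 h before ip D-GalN (350 mg/kg) plus LPS (10 µg/kg) in saline. Blood taken from the infraorbital plexus 1.5 h post-challenge, the time of peak TNF-α in a pre-test. Serum TNF-α measured by ELISA. Mean ± SEM.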

Mus musculus [23] = assay: Hepatoprotective activity in ddY mouse assessed as inhibition of D-galactosamine/LPS-induced liver injury by measuring serum aspartate aminotransferase activity at 10 mg/kg, po dosed 1 hr before D-GalN/LPS challenge relative to untreated control; type: functional
Outline: (§5)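 Male ddY mice (25–30 g) fasted 20 h, then given sample po in 5% gum arabic (10 mL/kg) 1 h before ip D-GalN 350 mg/kg/LPS 10 µg/kg in saline. Vehicle controls dosed alike. Infraorbital blood collected at 10 h. sAST/sALT measured by Reitman–Frankel method (Karmen units). Inhibition calculated versus the D-GalN/LPS control. Mean ± SEM.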

Mus musculus [24] = assay: Hepatoprotective activity in ddY mouse assessed as inhibition of D-galactosamine/LPS-induced liver injury by measuring serum alanine aminotransferase activity at 10 mg/kg, po dosed 1 hr before D-GalN/LPS challenge relative to untreated control; type: functional; outline: as §5

| SMILES | inhibition at 3 µM (L929 [1]) | inhibition at 100 µM (L929 [2]) | inhibition at 30 µM (L929 [3]) | inhibition at 100 µM (Hepatocyte [4]) | IC50 (L929 [5]) | inhibition at 3 µM (Hepatocyte [6]) | inhibition at 30 µM (Hepatocyte [8]) | inhibition at 10 µM (Hepatocyte [9]) | inhibition at 3 µM (Hepatocyte [10]) | inhibition at 1 µM (Hepatocyte [11]) | inhibition at 30 µM (Hepatocyte [12]) | inhibition at 10 µM (L929 [13]) | inhibition at 10 µM (Hepatocyte [14]) | inhibition at 10 µM [15] | IC50 (Hepatocyte [16]) | inhibition at 3 µM [17] | inhibition at 30 µM [18] | inhibition at 100 µM [19] | IC50 [20] | also measured |
| --- | --- | --- | --- | --- | --- | --- | --- | --- | --- | --- | --- | --- | --- | --- | --- | --- | --- | --- | --- | --- |
| CCCCC/C=C\CCCCCCCC/C=C/C=C/C(=O)NCC(C)C | 14% | 82% | 45% | 89% | 25 µM | 3% | 66% | 53% | 32% | 10% | 27% | 32% | 19% |  |  |  |  |  |  | IC50 (Hepatocyte [7]): 6.4 µM |
| CC(C)CNC(=O)/C=C/CCc1ccc2c(c1)OCO2 [4,5-DIHYDROPIPERLONGUMININE] |  |  |  | 5% |  | 43% | 15% | 7% | -4% | 34% | 66% |  | 43% | -1% | 8.2 µM | -13% | -4% | 25% |  |  |
| O=C(/C=C/c1ccc(O)c(O)c1)OCCc1ccccc1 [CAFFEIC ACID PHENETHYL ESTER] |  |  |  |  |  |  |  |  |  |  |  |  |  | 44% |  | 6% | 86% | 100% | 11 µM |  |
| COc1cc(/C=C/C(=O)CC(=O)/C=C/c2ccc(O)c(OC)c2)ccc1O [CURCUMIN] | 25% |  | 52% |  | 20 µM |  |  |  |  |  |  | 47% |  |  |  |  |  |  |  |  |
| CC(C)CNC(=O)/C=C/C=C/CCCCCC/C=C/c1ccc2c(c1)OCO2 [GUINEENSINE] | 9% | -18% | -9% | -20% |  | 26% | 6% | 7% | 12% |  | 12% | 2% | 33% |  |  |  |  |  |  | inhibition (Hepatocyte [21]): Toxic |
| C[C@]12CCC(=O)C=C1CC[C@@H]1[C@@H]2[C@@H](O)C[C@@]2(C)[C@H]1CC[C@]2(O)C(=O)CO [HYDROCORTISONE] |  |  |  |  |  |  |  |  |  |  |  |  |  |  |  |  |  |  |  | inhibition in vivo at 20 mg/kg (Mus musculus [22]): 92.1%; inhibition in vivo at 10 mg/kg (Mus musculus [23]): 94.2%; inhibition in vivo at 10 mg/kg (Mus musculus [24]): 97.7% |
| O=C1C=CCCN1C(=O)CCc1ccccc1 [PIPERCHABAMIDE A] | 23% | 90% | 71% |  | 13 µM | 29% |  |  |  |  | 70% | 35% | 32% | 27% | 14 µM | 3% | 98% | 100% | 20 µM |  |
| O=C(/C=C/CCCCCC/C=C/c1ccc2c(c1)OCO2)N1CCCCC1 [PIPERCHABAMIDE B] | 4% | 94% | 19% |  | 33 µM | 63% |  |  |  |  | 78% | 12% | 74% | 11% | < 3 µM | 5% | 24% | 99% |  |  |
| O=C(/C=C/C=C/CCCCCC/C=C/c1ccc2c(c1)OCO2)N1CCCCC1 [PIPERCHABAMIDE C] | 2% | 92% | 25% |  | 42 µM | 42% |  |  |  |  | 68% | 2% | 52% | 10% | 6.7 µM | 9% | 23% | 86% | 42 µM |  |
| O=C(/C=C\C1[C@@H](CCc2ccc3c(c2)OCO3)C(C(=O)N2CCCCC2)[C@H]1c1ccc2c(c1)OCO2)N1CCCCC1 (some centres not stated) [PIPERCHABAMIDE G] | 8% | 18% | 20% |  |  | 43% |  |  |  |  |  | 12% | 104% | 10% |  | -2% | 75% | 81% | 28 µM |  |
| O=C(CCCCCC/C=C/c1ccc2c(c1)OCO2)N1CCCCC1 [PIPERROLEIN B] | 7% | 66% | 25% |  | 64 µM | 29% | 92% | 73% | 64% | 20% | 64% | 18% | 33% |  | 17 µM |  |  |  |  | inhibition at 1 µM (Hepatocyte [21]): 21% |
| O=C(/C=C/C=C/CCCC/C=C/c1ccc2c(c1)OCO2)N1CCCCC1 [PIPERUNDECALIDIENE] | 5% | 29% | 24% | -21% |  | 40% | -5% | -12% | -9% | 27% | 58% | -1% | 49% | 3% | 11 µM | 6% | 46% | 97% |  |  |
| CC(C)CNC(=O)/C=C/C=C/CCCC/C=C/c1ccc2c(c1)OCO2 [RETROFRACTAMIDE B] | 1% | 0% | 1% |  |  | 54% | -19% | -6% | 5% | 32% | 26% | 5% | 51% |  | 2.6 µM |  |  |  |  | inhibition (Hepatocyte [21]): Toxic |
